In ChEMBL document CHEMBL1275561, “In vitro activities of doripenem, a new broad-spectrum carbapenem, against recently collected clinical anaerobic isolates, with emphasis on the Bacteroides fragilis group” (2008):
Converted amounts (≈) assume the structure as drawn. “And” between values parts separate entries of the source, which are not always exact repeats. Equal entries are not always repeated.

Experiments:
Format in all cases: functional
[1] = system: Parabacteroides distasonis; assay: Antimicrobial activity against Bacteroides distasonis by agar dilution method
How it was run: (§1)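 CLSI agar dilution on enriched brucella agar (5% lysed defibrinated sheep blood, 1 μg/ml vitamin K1), with drug plates made on the test day. Log-phase cells were adjusted to 0.5 McFarland, and about 10^5 CFU/spot was delivered by Steers replicator. Plates were incubated anaerobically at 37°C for 48 h. MIC was the lowest concentration giving a marked growth change versus the control plate. Controls were B. fragilis ATCC 25285 and B. thetaiotaomicron ATCC 29741.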

[2] = system: Bacteroides caccae; assay: Antimicrobial activity against Bacteroides caccae assessed as resistant isolates by agar dilution method
How it was run: (§2)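 CLSI agar dilution on enriched brucella agar (5% lysed defibrinated sheep blood, 1 μg/ml vitamin K1), plates made on test day. Log-phase inocula adjusted to 0.5 McFarland; about 10^5 CFU/spot by Steers replicator. Incubated anaerobically at 37°C for 48 h. MIC was the lowest concentration giving a marked change in growth versus the drug-free control plate. Resistance rates used CLSI anaerobe breakpoints. Controls were B. fragilis ATCC 25285 and B. thetaiotaomicron ATCC 29741.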

[3] = system: Bacteroides caccae; assay: Antimicrobial activity against Bacteroides caccae by agar dilution method; how it was run: as §1
[4] = system: Parabacteroides distasonis; assay: Antimicrobial activity against Bacteroides distasonis assessed as resistant isolates by agar dilution method; how it was run: as §2
[5] = system: Bacteroides fragilis; assay: Antimicrobial activity against Bacteroides fragilis by agar dilution method; how it was run: as §1
[6] = system: Bacteroides fragilis; assay: Antimicrobial activity against Bacteroides fragilis assessed as resistant isolates by agar dilution method; how it was run: as §2
[7] = system: Bacteroides ovatus; assay: Antimicrobial activity against Bacteroides ovatus by agar dilution method; how it was run: as §1
[8] = system: Bacteroides ovatus; assay: Antimicrobial activity against Bacteroides ovatus assessed as resistant isolates by agar dilution method; how it was run: as §2
[9] = system: Bacteroides thetaiotaomicron; assay: Antimicrobial activity against Bacteroides thetaiotaomicron by agar dilution method; how it was run: as §1
[10] = system: Bacteroides thetaiotaomicron; assay: Antimicrobial activity against Bacteroides thetaiotaomicron assessed as resistant isolates by agar dilution method; how it was run: as §2
[11] = system: Bacteroides uniformis; assay: Antimicrobial activity against Bacteroides uniformis by agar dilution method; how it was run: as §1
[12] = system: Bacteroides uniformis; assay: Antimicrobial activity against Bacteroides uniformis assessed as resistant isolates by agar dilution method; how it was run: as §2
[13] = system: Phocaeicola vulgatus; assay: Antimicrobial activity against Bacteroides vulgatus by agar dilution method; how it was run: as §1
[14] = system: Phocaeicola vulgatus; assay: Antimicrobial activity against Bacteroides vulgatus assessed as resistant isolates by agar dilution method; how it was run: as §2
[15] = system: Bacteroides eggerthii; assay: Antimicrobial activity against Bacteroides eggerthii by agar dilution method; how it was run: as §1
[16] = system: Bacteroides eggerthii; assay: Antimicrobial activity against Bacteroides eggerthii assessed as resistant isolates by agar dilution method; how it was run: as §2
[17] = system: Parabacteroides merdae; assay: Antimicrobial activity against Bacteroides merdae by agar dilution method; how it was run: as §1
[18] = system: Parabacteroides merdae; assay: Antimicrobial activity against Bacteroides merdae assessed as resistant isolates by agar dilution method; how it was run: as §2
[19] = system: Bacteroides nordii; assay: Antimicrobial activity against Bacteroides nordii by agar dilution method; how it was run: as §1
[20] = system: Bacteroides nordii; assay: Antimicrobial activity against Bacteroides nordii assessed as resistant isolates by agar dilution method; how it was run: as §2
[21] = system: Clostridioides difficile; assay: Antimicrobial activity against Clostridium difficile by agar dilution method
[22] = system: Clostridium perfringens; assay: Antimicrobial activity against Clostridium perfringens by agar dilution method
[23] = system: [Clostridium] innocuum; assay: Antimicrobial activity against Clostridium innocuum by agar dilution method
[24] = system: [Clostridium] innocuum; assay: Antimicrobial activity against Clostridium innocuum assessed as resistant isolates by agar dilution method; conditions: pooled result: one value given for 4 cell lines, strains, targets or settings
[25] = system: Clostridium paraputrificum; assay: Antimicrobial activity against Clostridium paraputrificum by agar dilution method
[26] = system: Clostridium subterminale; assay: Antimicrobial activity against Clostridium subterminale by agar dilution method
[27] = system: Clostridium tertium; assay: Antimicrobial activity against Clostridium tertium by agar dilution method
[28] = system: Finegoldia magna; assay: Antimicrobial activity against Finegoldia magna by agar dilution method
How it was run: (§3)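 Gram-positive anaerobes were tested by CLSI agar dilution on brucella agar enriched with 5% lysed defibrinated sheep blood and 1 μg/ml vitamin K1. Inoculum was log-phase growth at 0.5 McFarland, about 10^5 CFU/spot by replicator. Incubation was anaerobic, 37°C, 48 h. MIC was the lowest concentration with a marked growth change versus the drug-free plate. Eubacterium lentum ATCC 43055 was the control, and tests were repeated if it fell outside the CLSI range.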

[29] = system: Finegoldia magna; assay: Antimicrobial activity against Finegoldia magna assessed as resistant isolates by agar dilution method
How it was run: (§4)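 Agar dilution following CLSI on brucella agar with 5% lysed defibrinated sheep blood and 1 μg/ml vitamin K1, plates made on test day. Log-phase cells at 0.5 McFarland, about 10^5 CFU/spot by Steers replicator, 48 h anaerobic at 37°C. MIC read as the lowest concentration causing a marked growth change versus control. Resistance counted by CLSI anaerobe breakpoints. Eubacterium lentum ATCC 43055 served as control.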

[30] = system: Peptoniphilus asaccharolyticus; assay: Antimicrobial activity against Peptoniphilus asaccharolyticus by agar dilution method; how it was run: as §3
[31] = system: Peptoniphilus asaccharolyticus; assay: Antimicrobial activity against Peptoniphilus asaccharolyticus assessed as resistant isolates by agar dilution method; conditions: pooled result: one value given for 4 cell lines, strains, targets or settings; how it was run: as §4
[32] = system: Parvimonas micra; assay: Antimicrobial activity against Micromonas micros by agar dilution method; how it was run: as §3
[33] = system: Anaerococcus prevotii; assay: Antimicrobial activity against Anaerococcus prevotii by agar dilution method; how it was run: as §3
[34] = system: Peptostreptococcus sp.; assay: Antimicrobial activity against Peptostreptococcus sp. by agar dilution method
How it was run: (§5)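 Log-phase isolates were adjusted to 0.5 McFarland, and about 10^5 CFU/spot was delivered by Steers replicator. Plates were incubated anaerobically at 37°C for 48 h. MIC was the lowest concentration giving a marked growth change versus the control plate. Eubacterium lentum ATCC 43055 was the QC strain, with repeats when out of range.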

[35] = system: Cutibacterium acnes; assay: Antimicrobial activity against Propionibacterium acnes by agar dilution method; how it was run: as §5
[36] = system: Cutibacterium acnes; assay: Antimicrobial activity against Propionibacterium acnes assessed as resistant isolates by agar dilution method; how it was run: as §4
[37] = system: Propionibacterium; assay: Antimicrobial activity against Propionibacterium sp. by agar dilution method; how it was run: as §5
[38] = system: Propionibacterium; assay: Antimicrobial activity against Propionibacterium sp. assessed as resistant isolates by agar dilution method; how it was run: as §4
[39] = system: Clostridioides difficile; assay: Antimicrobial activity against Clostridium difficile by agar dilution method in presence of beta-lactamase inhibitor Tazobactam; how it was run: as §3
[40] = system: Finegoldia magna; assay: Antimicrobial activity against Finegoldia magna by agar dilution method in presence of beta-lactamase inhibitor Tazobactam; how it was run: as §3
[41] = system: Peptoniphilus asaccharolyticus; assay: Antimicrobial activity against Peptoniphilus asaccharolyticus by agar dilution method in presence of beta-lactamase inhibitor Tazobactam; how it was run: as §3
[42] = system: Parvimonas micra; assay: Antimicrobial activity against Micromonas micros by agar dilution method in presence of beta-lactamase inhibitor Tazobactam; how it was run: as §3
[43] = system: Anaerococcus prevotii; assay: Antimicrobial activity against Anaerococcus prevotii by agar dilution method in presence of beta-lactamase inhibitor Tazobactam; how it was run: as §3
[44] = system: Peptostreptococcus sp.; assay: Antimicrobial activity against Peptostreptococcus sp. by agar dilution method in presence of beta-lactamase inhibitor Tazobactam; how it was run: as §5
[45] = system: Cutibacterium acnes; assay: Antimicrobial activity against Propionibacterium acnes by agar dilution method in presence of beta-lactamase inhibitor Tazobactam; how it was run: as §5
[46] = system: Propionibacterium; assay: Antimicrobial activity against Propionibacterium sp. by agar dilution method in presence of beta-lactamase inhibitor Tazobactam; how it was run: as §5

For C[C@@H](O)[C@H]1C(=O)N2C(C(=O)O)=C(S[C@@H]3CN[C@H](C(=O)N(C)C)C3)[C@H](C)[C@H]12 [MEROPENEM], the MIC50 [1] was 1 µg/mL (≈ 2.61 µM), the MIC90 [1] was 2 µg/mL (≈ 5.22 µM) and the Activity [2] was 0%. The MIC50 [3] was 0.25 µg/mL (≈ 0.652 µM), the MIC90 [3] was 2 µg/mL (≈ 5.22 µM) and the Activity [4] was 0%. The MIC50 [5] was 0.25 µg/mL (≈ 0.652 µM), the MIC90 [5] was 1 µg/mL (≈ 2.61 µM) and the Activity [6] was 1.5%. It also gave an MIC50 [7] of 0.5 µg/mL (≈ 1.3 µM), an MIC90 [7] of 2 µg/mL (≈ 5.22 µM) and an Activity [8] of 0%. For the same molecule, the MIC50 [9] was 0.5 µg/mL (≈ 1.3 µM), the MIC90 [9] was 2 µg/mL (≈ 5.22 µM) and the Activity [10] was 0%. It also gave an MIC50 [11] of 0.25 µg/mL (≈ 0.652 µM), an MIC90 [11] of 0.5 µg/mL (≈ 1.3 µM) and an Activity [12] of 0%. For the same molecule, the MIC50 [13] was 0.5 µg/mL (≈ 1.3 µM), the MIC90 [13] was 2 µg/mL (≈ 5.22 µM) and the Activity [14] was 0%. The MIC50 [15] was 0.25 µg/mL (≈ 0.652 µM), the MIC90 [15] was 1 µg/mL (≈ 2.61 µM) and the Activity [16] was 0%. The MIC50 [17] was 0.25 µg/mL (≈ 0.652 µM), the MIC90 [17] was 1 µg/mL (≈ 2.61 µM) and the Activity [18] was 0%. It also gave an MIC50 [19] of 0.25 µg/mL (≈ 0.652 µM), an MIC90 [19] of 1 µg/mL (≈ 2.61 µM) and an Activity [20] of 0%. For the same molecule, the MIC [21] was 1 µg/mL (≈ 2.61 µM), the MIC [22] was 0.06 µg/mL (≈ 0.156 µM) and the MIC50 [22] was 0.06 µg/mL (≈ 0.156 µM). The MIC90 [22] was 0.125 µg/mL (≈ 0.326 µM), the MIC50 [23] was 2 µg/mL (≈ 5.22 µM) and the MIC90 [23] was 2 µg/mL (≈ 5.22 µM). The Activity [24] was 0%, the MIC50 [25] was 2 µg/mL (≈ 5.22 µM) and the MIC90 [25] was 2 µg/mL (≈ 5.22 µM). For the same molecule, the MIC50 [26] was 2 µg/mL (≈ 5.22 µM), the MIC90 [26] was 2 µg/mL (≈ 5.22 µM) and the MIC50 [27] was 2 µg/mL (≈ 5.22 µM). For the same molecule, the MIC90 [27] was 2 µg/mL (≈ 5.22 µM), the MIC50 [28] was 0.125 µg/mL (≈ 0.326 µM) and the MIC90 [28] was 0.125 µg/mL (≈ 0.326 µM). It also gave an Activity [29] of 0%, an MIC50 [30] of 0.125 µg/mL (≈ 0.326 µM) and an MIC90 [30] of 0.5 µg/mL (≈ 1.3 µM). For the same molecule, the Activity [31] was 0%, the MIC50 [32] was 0.125 µg/mL (≈ 0.326 µM) and the MIC90 [32] was 0.5 µg/mL (≈ 1.3 µM). For the same molecule, the MIC50 [33] was 0.125 µg/mL (≈ 0.326 µM), the MIC90 [33] was 0.5 µg/mL (≈ 1.3 µM) and the MIC50 [34] was 0.125 µg/mL (≈ 0.326 µM). The MIC90 [34] was 0.5 µg/mL (≈ 1.3 µM), the MIC [35] was 0.06 µg/mL (≈ 0.156 µM) and the MIC50 [35] was 0.06 µg/mL (≈ 0.156 µM). For the same molecule, the MIC90 [35] was 0.06 µg/mL (≈ 0.156 µM), the Activity [36] was 0% and the MIC [37] was 0.06 µg/mL (≈ 0.156 µM). It also gave an MIC50 [37] of 0.06 µg/mL (≈ 0.156 µM), an MIC90 [37] of 0.25 µg/mL (≈ 0.652 µM) and an Activity [38] of 0%.
In the case of CCN1CCN(C(=O)N[C@@H](C(=O)N[C@@H]2C(=O)N3[C@@H]2SC(C)(C)[C@@H]3C(=O)O)c2ccccc2)C(=O)C1=O [PIPERACILLIN], the Activity [2] was 0%, the Activity [4] was 0% and the Activity [6] was 1%. The Activity [8] was 0%, the Activity [10] was 1.3% and the Activity [12] was 0%. It also gave an Activity [14] of 0%, an Activity [16] of 0% and an Activity [18] of 0%. It also gave an Activity [20] of 0%, an MIC [39] of 2 µg/mL and an Activity [24] of 5.6%. For the same molecule, the MIC [40] was 0.5 µg/mL, the MIC ([40]; Finegoldia magna, read-out: MIC) was 0.5 µg/mL and the Activity [29] was 0%. For the same molecule, the MIC [41] was 0.5 µg/mL, the MIC ([41]; Peptoniphilus asaccharolyticus, read-out: MIC) was 0.5 µg/mL and the Activity [31] was 0%. For the same molecule, the MIC [42] was 0.5 µg/mL, the MIC ([42]; Parvimonas micra, read-out: MIC) was 0.5 µg/mL and the MIC [43] was 0.5 µg/mL. It also gave an MIC ([43]; Anaerococcus prevotii, read-out: MIC) of 0.5 µg/mL, an MIC [44] of 0.5 µg/mL and an MIC ([44]; Peptostreptococcus sp., read-out: MIC) of 0.5 µg/mL. For the same molecule, the MIC [45] was 0.25 µg/mL and 0.5 µg/mL, the MIC ([45]; Cutibacterium acnes, read-out: MIC) was 0.25 µg/mL and the Activity [36] was 0%. The MIC [46] was 0.25 µg/mL and 0.5 µg/mL, the MIC ([46]; Propionibacterium, read-out: MIC) was 0.25 µg/mL and the Activity [38] was 0%.
